Laboratory results taken from ChEMBL document CHEMBL3272030, “Synthesis and biological properties of some spin-labeled 9-aminoacridines” (J Med Chem, 1976).

test system: L1210; assay: Cytotoxicity against mouse L1210 cells assessed as growth inhibition at 100 ug/ml after 24 hrs; assay type: functional; settings: not given
How it was run: (§1)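 L1210 leukemia cells seeded at 10^5 cells/ml and grown in static culture in RPMI 1630 medium with fetal calf serum. Drug tested at 0.01–100 µg/ml, with 24 h and 48 h exposures. Read-out is percent inhibition of growth. Assays were run in triplicate, and values are the mean of two separate experiments.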

SMILES	growth inhibition (GI) [%]
COc1ccc2nc3cc(Cl)ccc3c(NCC3CC(C)(C)N([O])C3(C)C)c2c1 (configuration not stated)	40
CC1(C)CC(NCCCNc2c3ccccc3nc3ccccc23)CC(C)(C)N1[O]	47

test system: L1210; assay: Cytotoxicity against mouse L1210 cells assessed as growth inhibition at 100 ug/ml after 48 hrs; assay type: functional; settings: not given; how it was run: as §1

SMILES	growth inhibition (GI) [%]
COc1ccc2nc3cc(Cl)ccc3c(NCC3CC(C)(C)N([O])C3(C)C)c2c1 (configuration not stated)	74
CC1(C)CC(NCCCNc2c3ccccc3nc3ccccc23)CC(C)(C)N1[O]	86

test system: L1210; assay: Cytotoxicity against mouse L1210 cells assessed as growth inhibition at 10 ug/ml after 24 hrs; assay type: functional; settings: not given; how it was run: as §1

SMILES	growth inhibition (GI) [%]
COc1ccc2nc3cc(Cl)ccc3c(NCC3CC(C)(C)N([O])C3(C)C)c2c1 (configuration not stated)	35
CC1(C)CC(NCCCNc2c3ccccc3nc3ccccc23)CC(C)(C)N1[O]	56

test system: L1210; assay: Cytotoxicity against mouse L1210 cells assessed as growth inhibition at 10 ug/ml after 48 hrs; assay type: functional; settings: not given; how it was run: as §1

SMILES	growth inhibition (GI) [%]
COc1ccc2nc3cc(Cl)ccc3c(NCC3CC(C)(C)N([O])C3(C)C)c2c1 (configuration not stated)	76
CC1(C)CC(NCCCNc2c3ccccc3nc3ccccc23)CC(C)(C)N1[O]	87

test system: L1210; assay: Cytotoxicity against mouse L1210 cells assessed as growth inhibition at 1 ug/ml after 24 hrs; assay type: functional; settings: not given; how it was run: as §1

SMILES	growth inhibition (GI) [%]
COc1ccc2nc3cc(Cl)ccc3c(NCC3CC(C)(C)N([O])C3(C)C)c2c1 (configuration not stated)	6
CC1(C)CC(NCCCNc2c3ccccc3nc3ccccc23)CC(C)(C)N1[O]	10

test system: L1210; assay: Cytotoxicity against mouse L1210 cells assessed as growth inhibition at 1 ug/ml after 48 hrs; assay type: functional; settings: not given; how it was run: as §1

SMILES	growth inhibition (GI) [%]
COc1ccc2nc3cc(Cl)ccc3c(NCC3CC(C)(C)N([O])C3(C)C)c2c1 (configuration not stated)	19
CC1(C)CC(NCCCNc2c3ccccc3nc3ccccc23)CC(C)(C)N1[O]	16

test system: L1210; assay: Cytotoxicity against mouse L1210 cells assessed as growth inhibition at 0.1 ug/ml after 24 hrs; assay type: functional; settings: not given; how it was run: as §1

SMILES	growth inhibition (GI) [%]
COc1ccc2nc3cc(Cl)ccc3c(NCC3CC(C)(C)N([O])C3(C)C)c2c1 (configuration not stated)	0
CC1(C)CC(NCCCNc2c3ccccc3nc3ccccc23)CC(C)(C)N1[O]	0

test system: L1210; assay: Cytotoxicity against mouse L1210 cells assessed as growth inhibition at 0.1 ug/ml after 48 hrs; assay type: functional; settings: not given; how it was run: as §1

SMILES	growth inhibition (GI) [%]
COc1ccc2nc3cc(Cl)ccc3c(NCC3CC(C)(C)N([O])C3(C)C)c2c1 (configuration not stated)	5
CC1(C)CC(NCCCNc2c3ccccc3nc3ccccc23)CC(C)(C)N1[O]	0

test system: L1210; assay: Cytotoxicity against mouse L1210 cells assessed as growth inhibition at 0.01 ug/ml after 24 hrs; assay type: functional; settings: not given; how it was run: as §1

SMILES	growth inhibition (GI) [%]
COc1ccc2nc3cc(Cl)ccc3c(NCC3CC(C)(C)N([O])C3(C)C)c2c1 (configuration not stated)	10
CC1(C)CC(NCCCNc2c3ccccc3nc3ccccc23)CC(C)(C)N1[O]	0

test system: L1210; assay: Cytotoxicity against mouse L1210 cells assessed as growth inhibition at 0.01 ug/ml after 48 hrs; assay type: functional; settings: not given; how it was run: as §1

SMILES	growth inhibition (GI) [%]
COc1ccc2nc3cc(Cl)ccc3c(NCC3CC(C)(C)N([O])C3(C)C)c2c1 (configuration not stated)	7
CC1(C)CC(NCCCNc2c3ccccc3nc3ccccc23)CC(C)(C)N1[O]	0

test system: Calf thymus DNA; assay: Binding affinity to calf thymus DNA assessed as decrease in DNA sedimentation coefficient at 5.2 x 10^-6 M relative to untreated control; assay type: nucleic-acid assay; settings: Bos taurus
How it was run: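 Calf thymus DNA was mixed with compound at 5.2 × 10^-6 M and incubated 30 min at about 22°. Sedimentation was run in an analytical ultracentrifuge at 20°, with UV scanning at 260 nm. Each run included a drug-free DNA control. Sedimentation coefficients were not corrected for density or viscosity.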

SMILES	Ratio
COc1ccc2nc3cc(Cl)ccc3c(NCC3CC(C)(C)N([O])C3(C)C)c2c1 (configuration not stated)	1.04

biological target: T1, Bacterial DNA-directed RNA polymerase (Bacteria) (UniProt P0A8V2+P0A7Z4+P0A8T7+P0A800); assay: Inhibition of Escherichia coli DNA-primed RNA polymerase activity using [8-14C]ATP at 400 ug/ml by scintillation counting; assay type: protein-complex assay; set-up: scale not given: the % may be the effect or the level left; settings: not given
T1 sequence (P0A7Z4 whole entry partner): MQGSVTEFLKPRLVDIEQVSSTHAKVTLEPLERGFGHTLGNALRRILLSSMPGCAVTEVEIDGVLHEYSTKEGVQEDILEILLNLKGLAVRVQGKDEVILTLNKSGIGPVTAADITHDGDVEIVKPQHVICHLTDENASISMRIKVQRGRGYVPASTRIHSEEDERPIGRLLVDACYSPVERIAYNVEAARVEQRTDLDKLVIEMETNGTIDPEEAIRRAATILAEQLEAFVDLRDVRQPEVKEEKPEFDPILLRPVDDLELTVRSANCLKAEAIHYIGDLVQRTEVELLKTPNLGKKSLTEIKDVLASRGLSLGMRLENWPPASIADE
T1 sequence (P0A800 2-91 partner limits assumed): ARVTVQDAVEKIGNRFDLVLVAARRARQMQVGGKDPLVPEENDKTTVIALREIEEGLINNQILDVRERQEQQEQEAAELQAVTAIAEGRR
T1 sequence (P0A8T7 whole entry partner): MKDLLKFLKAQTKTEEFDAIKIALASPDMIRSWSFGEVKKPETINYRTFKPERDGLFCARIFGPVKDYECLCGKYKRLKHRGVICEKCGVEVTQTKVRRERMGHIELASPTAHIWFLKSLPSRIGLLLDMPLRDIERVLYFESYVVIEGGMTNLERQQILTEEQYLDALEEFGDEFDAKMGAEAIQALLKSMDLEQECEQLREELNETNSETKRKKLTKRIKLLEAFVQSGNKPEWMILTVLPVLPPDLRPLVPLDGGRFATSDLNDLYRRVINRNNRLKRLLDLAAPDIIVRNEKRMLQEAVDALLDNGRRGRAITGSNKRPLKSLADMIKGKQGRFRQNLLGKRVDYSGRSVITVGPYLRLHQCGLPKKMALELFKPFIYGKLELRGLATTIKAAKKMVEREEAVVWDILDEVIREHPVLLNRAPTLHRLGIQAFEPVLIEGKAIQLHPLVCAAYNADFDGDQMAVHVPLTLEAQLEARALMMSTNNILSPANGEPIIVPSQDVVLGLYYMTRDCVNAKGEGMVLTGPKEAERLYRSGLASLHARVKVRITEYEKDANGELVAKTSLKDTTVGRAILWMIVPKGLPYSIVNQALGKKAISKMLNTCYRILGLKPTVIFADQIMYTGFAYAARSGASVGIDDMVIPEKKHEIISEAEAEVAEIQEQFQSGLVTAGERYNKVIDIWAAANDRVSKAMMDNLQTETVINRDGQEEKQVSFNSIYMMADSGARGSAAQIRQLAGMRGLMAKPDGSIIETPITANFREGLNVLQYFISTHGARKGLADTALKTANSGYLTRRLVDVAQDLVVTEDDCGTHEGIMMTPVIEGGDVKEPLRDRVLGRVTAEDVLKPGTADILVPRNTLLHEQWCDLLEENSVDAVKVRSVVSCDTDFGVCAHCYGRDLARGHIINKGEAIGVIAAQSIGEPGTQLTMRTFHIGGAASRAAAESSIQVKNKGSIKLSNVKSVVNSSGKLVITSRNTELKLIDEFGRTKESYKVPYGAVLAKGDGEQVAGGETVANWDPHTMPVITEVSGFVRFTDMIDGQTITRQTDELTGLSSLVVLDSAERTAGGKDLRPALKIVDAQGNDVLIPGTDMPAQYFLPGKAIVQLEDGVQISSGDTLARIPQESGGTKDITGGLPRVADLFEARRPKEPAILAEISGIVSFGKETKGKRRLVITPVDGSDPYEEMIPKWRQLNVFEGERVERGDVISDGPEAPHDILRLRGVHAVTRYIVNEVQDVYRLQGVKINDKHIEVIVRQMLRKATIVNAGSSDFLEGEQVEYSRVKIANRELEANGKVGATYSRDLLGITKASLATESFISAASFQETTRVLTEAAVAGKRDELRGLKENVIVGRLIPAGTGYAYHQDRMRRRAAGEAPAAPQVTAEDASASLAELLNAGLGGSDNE
T1 sequence (P0A8V2 whole entry): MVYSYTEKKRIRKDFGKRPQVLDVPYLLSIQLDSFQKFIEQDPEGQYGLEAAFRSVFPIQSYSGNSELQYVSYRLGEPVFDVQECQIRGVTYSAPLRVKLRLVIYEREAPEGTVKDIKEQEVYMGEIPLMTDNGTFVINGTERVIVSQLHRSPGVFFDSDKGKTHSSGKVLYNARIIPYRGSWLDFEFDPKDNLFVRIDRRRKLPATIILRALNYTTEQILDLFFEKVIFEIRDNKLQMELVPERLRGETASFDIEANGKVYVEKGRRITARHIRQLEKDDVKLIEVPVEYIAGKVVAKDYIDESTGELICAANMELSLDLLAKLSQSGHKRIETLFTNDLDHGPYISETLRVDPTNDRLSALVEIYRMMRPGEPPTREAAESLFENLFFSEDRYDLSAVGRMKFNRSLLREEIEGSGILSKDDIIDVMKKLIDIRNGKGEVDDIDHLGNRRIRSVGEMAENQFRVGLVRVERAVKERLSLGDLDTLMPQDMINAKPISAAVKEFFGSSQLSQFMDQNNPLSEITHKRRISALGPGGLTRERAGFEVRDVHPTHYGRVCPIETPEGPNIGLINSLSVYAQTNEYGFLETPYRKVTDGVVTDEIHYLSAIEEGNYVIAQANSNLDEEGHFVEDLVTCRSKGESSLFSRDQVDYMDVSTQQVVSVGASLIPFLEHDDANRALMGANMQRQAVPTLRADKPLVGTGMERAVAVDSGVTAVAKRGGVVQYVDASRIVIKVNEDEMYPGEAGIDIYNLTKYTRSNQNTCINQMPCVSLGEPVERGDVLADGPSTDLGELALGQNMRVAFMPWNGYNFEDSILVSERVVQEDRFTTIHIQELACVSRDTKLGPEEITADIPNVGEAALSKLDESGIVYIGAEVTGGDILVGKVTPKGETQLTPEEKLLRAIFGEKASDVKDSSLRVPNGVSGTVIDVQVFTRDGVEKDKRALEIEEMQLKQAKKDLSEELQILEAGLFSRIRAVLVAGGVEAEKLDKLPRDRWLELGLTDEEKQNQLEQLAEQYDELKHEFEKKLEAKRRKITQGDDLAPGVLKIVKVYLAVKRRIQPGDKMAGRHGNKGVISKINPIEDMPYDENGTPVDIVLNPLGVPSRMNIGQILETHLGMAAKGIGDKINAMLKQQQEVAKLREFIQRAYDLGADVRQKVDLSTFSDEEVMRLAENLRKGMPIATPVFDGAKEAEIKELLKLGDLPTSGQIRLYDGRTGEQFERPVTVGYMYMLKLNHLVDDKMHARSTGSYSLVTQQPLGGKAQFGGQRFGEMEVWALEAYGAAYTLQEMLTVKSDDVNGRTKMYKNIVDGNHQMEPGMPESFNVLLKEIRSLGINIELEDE
How it was run: (§2)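 Commercial E. coli RNA polymerase was used, with calf thymus DNA template (3.65 µg) in 0.125 ml containing Tris-HCl pH 8.0, MgCl2, β-mercaptoethanol, CTP/UTP/GTP (0.019 µmol each) and [8-14C]ATP (0.019 µmol). Compound in DMSO was added before the enzyme; controls received DMSO. Mixtures were incubated 10 min at 37°. Acid-insoluble label was collected by filter-disk assay and counted by liquid scintillation.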

SMILES	Activity [%]
CC1(C)CC(NCCCNc2c3ccccc3nc3ccccc23)CC(C)(C)N1[O]	12

biological target: T1, Bacterial DNA-directed RNA polymerase (Bacteria); assay: Stimulation of Escherichia coli DNA-primed RNA polymerase activity using [8-14C]ATP at 400 ug/ml by scintillation counting; assay type: protein-complex assay; settings: not given; how it was run: as §2

SMILES	Activity [%]
COc1ccc2nc3cc(Cl)ccc3c(NCC3CC(C)(C)N([O])C3(C)C)c2c1 (configuration not stated)	107

biological target: T1, Bacterial DNA-directed RNA polymerase (Bacteria); assay: Inhibition of Escherichia coli DNA-primed RNA polymerase activity using [8-14C]ATP at 200 ug/ml by scintillation counting; assay type: protein-complex assay; set-up: scale not given: the % may be the effect or the level left; settings: not given; how it was run: as §2

SMILES	Activity [%]
CC1(C)CC(NCCCNc2c3ccccc3nc3ccccc23)CC(C)(C)N1[O]	20

biological target: T1, Bacterial DNA-directed RNA polymerase (Bacteria); assay: Stimulation of Escherichia coli DNA-primed RNA polymerase activity using [8-14C]ATP at 200 ug/ml by scintillation counting; assay type: protein-complex assay; settings: not given; how it was run: as §2

SMILES	Activity [%]
COc1ccc2nc3cc(Cl)ccc3c(NCC3CC(C)(C)N([O])C3(C)C)c2c1 (configuration not stated)	102

biological target: T1, Bacterial DNA-directed RNA polymerase (Bacteria); assay: Inhibition of Escherichia coli DNA-primed RNA polymerase activity using [8-14C]ATP at 100 ug/ml by scintillation counting; assay type: protein-complex assay; set-up: scale not given: the % may be the effect or the level left; settings: not given; how it was run: as §2

SMILES	Activity [%]
CC1(C)CC(NCCCNc2c3ccccc3nc3ccccc23)CC(C)(C)N1[O]	31

biological target: T1, Bacterial DNA-directed RNA polymerase (Bacteria); assay: Stimulation of Escherichia coli DNA-primed RNA polymerase activity using [8-14C]ATP at 100 ug/ml by scintillation counting; assay type: protein-complex assay; settings: not given; how it was run: as §2

SMILES	Activity [%]
COc1ccc2nc3cc(Cl)ccc3c(NCC3CC(C)(C)N([O])C3(C)C)c2c1 (configuration not stated)	106

biological target: T1, Bacterial DNA-directed RNA polymerase (Bacteria); assay: Inhibition of Escherichia coli DNA-primed RNA polymerase activity using [8-14C]ATP at 50 ug/ml by scintillation counting; assay type: protein-complex assay; set-up: scale not given: the % may be the effect or the level left; settings: not given; how it was run: as §2

SMILES	Activity [%]
CC1(C)CC(NCCCNc2c3ccccc3nc3ccccc23)CC(C)(C)N1[O]	42

biological target: T1, Bacterial DNA-directed RNA polymerase (Bacteria); assay: Stimulation of Escherichia coli DNA-primed RNA polymerase activity using [8-14C]ATP at 50 ug/ml by scintillation counting; assay type: protein-complex assay; settings: not given; how it was run: as §2

SMILES	Activity [%]
COc1ccc2nc3cc(Cl)ccc3c(NCC3CC(C)(C)N([O])C3(C)C)c2c1 (configuration not stated)	106

biological target: T1, Bacterial DNA-directed RNA polymerase (Bacteria); assay: Inhibition of Escherichia coli DNA-primed RNA polymerase activity using [8-14C]ATP at 25 ug/ml by scintillation counting; assay type: protein-complex assay; set-up: scale not given: the % may be the effect or the level left; settings: not given; how it was run: as §2

SMILES	Activity [%]
CC1(C)CC(NCCCNc2c3ccccc3nc3ccccc23)CC(C)(C)N1[O]	71

biological target: T1, Bacterial DNA-directed RNA polymerase (Bacteria); assay: Stimulation of Escherichia coli DNA-primed RNA polymerase activity using [8-14C]ATP at 25 ug/ml by scintillation counting; assay type: protein-complex assay; settings: not given; how it was run: as §2

SMILES	Activity [%]
COc1ccc2nc3cc(Cl)ccc3c(NCC3CC(C)(C)N([O])C3(C)C)c2c1 (configuration not stated)	112

biological target: T1, Bacterial DNA-directed RNA polymerase (Bacteria); assay: Stimulation of Escherichia coli DNA-primed RNA polymerase activity using [8-14C]ATP by scintillation counting; assay type: protein-complex assay; settings: not given; how it was run: as §2

SMILES	Activity
COc1ccc2nc3cc(Cl)ccc3c(NCC3CC(C)(C)N([O])C3(C)C)c2c1 (configuration not stated)	Dose-dependent effect
